Reference: the M2OR odorant receptor database

Tests used:
Conditions in all cases: stereoisomer not certain
[1] = tested on: O51V1 L36F N51T G96W
Outline: (§1)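 Values were gathered from published papers (main text and supplementary material), with extra details requested from the original authors when needed, and checked for typos and inconsistencies. Each receptor–molecule pair is called responsive (active) if the original authors judged the measured signal statistically different from baseline, and non-responsive (inactive) otherwise. Assay methods varied by source, often transient mammalian cell-line luciferase assays. Recorded details include cell line, G-protein, co-transfected protein and tags.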

[2] = tested on: O52A1
Chain of O52A1 (as listed by the source): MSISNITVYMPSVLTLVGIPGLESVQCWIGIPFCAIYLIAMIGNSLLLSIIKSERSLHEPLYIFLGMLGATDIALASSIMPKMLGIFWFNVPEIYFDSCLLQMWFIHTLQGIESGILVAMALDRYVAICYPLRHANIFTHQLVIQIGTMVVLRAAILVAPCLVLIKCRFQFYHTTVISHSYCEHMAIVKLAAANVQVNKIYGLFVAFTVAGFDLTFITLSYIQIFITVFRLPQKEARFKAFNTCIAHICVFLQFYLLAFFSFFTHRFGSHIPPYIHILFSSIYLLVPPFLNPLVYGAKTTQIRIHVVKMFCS
Outline: as §1

[3] = tested on: O52B6 V288I
Chain of O52B6 V288I (as listed by the source, stated change not applied): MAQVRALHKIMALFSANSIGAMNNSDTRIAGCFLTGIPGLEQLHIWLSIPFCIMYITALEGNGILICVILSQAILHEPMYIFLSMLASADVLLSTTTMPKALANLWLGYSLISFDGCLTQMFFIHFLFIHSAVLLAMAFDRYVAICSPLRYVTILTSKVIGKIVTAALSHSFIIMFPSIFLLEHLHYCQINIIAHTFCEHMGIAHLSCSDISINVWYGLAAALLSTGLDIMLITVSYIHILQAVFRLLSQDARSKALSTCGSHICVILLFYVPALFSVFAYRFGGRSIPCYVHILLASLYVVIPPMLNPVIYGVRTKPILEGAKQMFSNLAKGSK
Outline: as §1

[4] = tested on: O52E2 R264C
Chain of O52E2 R264C (as listed by the source, stated change not applied): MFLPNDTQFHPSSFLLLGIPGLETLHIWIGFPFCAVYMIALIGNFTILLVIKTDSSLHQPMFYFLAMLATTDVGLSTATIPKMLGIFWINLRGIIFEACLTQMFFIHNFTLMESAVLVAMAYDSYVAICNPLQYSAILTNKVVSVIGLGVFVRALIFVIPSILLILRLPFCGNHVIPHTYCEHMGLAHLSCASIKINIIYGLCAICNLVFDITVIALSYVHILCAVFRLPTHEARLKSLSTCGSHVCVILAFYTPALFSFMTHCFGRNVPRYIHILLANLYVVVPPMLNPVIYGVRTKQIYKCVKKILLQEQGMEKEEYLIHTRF
Outline: as §1

[5] = tested on: O52E4
Chain of O52E4 (as listed by the source): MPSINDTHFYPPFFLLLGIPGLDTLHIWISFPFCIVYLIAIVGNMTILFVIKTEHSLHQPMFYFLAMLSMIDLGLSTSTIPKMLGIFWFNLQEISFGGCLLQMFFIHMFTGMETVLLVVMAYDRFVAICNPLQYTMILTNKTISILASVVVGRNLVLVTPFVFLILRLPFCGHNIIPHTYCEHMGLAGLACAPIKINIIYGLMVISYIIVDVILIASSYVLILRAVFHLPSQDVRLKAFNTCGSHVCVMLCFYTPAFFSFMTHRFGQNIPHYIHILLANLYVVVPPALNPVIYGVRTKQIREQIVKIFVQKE
Outline: as §1

[6] = tested on: O52E5
Chain of O52E5 (as listed by the source): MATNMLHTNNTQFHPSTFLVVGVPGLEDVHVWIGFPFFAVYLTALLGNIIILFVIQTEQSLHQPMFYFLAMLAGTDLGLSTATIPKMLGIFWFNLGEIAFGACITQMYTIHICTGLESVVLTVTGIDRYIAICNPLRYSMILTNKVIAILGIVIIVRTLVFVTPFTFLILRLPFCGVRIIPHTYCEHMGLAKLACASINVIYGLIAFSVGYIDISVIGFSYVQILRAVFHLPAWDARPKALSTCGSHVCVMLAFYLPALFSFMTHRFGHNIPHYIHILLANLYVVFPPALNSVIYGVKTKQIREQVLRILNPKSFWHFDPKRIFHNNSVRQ
Outline: as §1

[7] = tested on: O52E8
Chain of O52E8 (as listed by the source): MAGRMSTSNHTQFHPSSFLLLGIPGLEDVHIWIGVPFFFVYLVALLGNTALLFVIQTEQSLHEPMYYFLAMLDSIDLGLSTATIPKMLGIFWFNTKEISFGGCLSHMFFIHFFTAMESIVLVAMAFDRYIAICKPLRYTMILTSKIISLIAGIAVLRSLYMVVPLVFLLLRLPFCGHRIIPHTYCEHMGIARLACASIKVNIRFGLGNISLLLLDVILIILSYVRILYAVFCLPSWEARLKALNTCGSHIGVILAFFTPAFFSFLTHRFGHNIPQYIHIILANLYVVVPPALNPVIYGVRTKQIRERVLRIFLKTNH
Outline: as §1

[8] = tested on: O52H1 A89T H130R C242R
Outline: as §1

[9] = tested on: O52H1 H130R C242R
Outline: as §1

[10] = tested on: O52H1
Chain of O52H1 (as listed by the source): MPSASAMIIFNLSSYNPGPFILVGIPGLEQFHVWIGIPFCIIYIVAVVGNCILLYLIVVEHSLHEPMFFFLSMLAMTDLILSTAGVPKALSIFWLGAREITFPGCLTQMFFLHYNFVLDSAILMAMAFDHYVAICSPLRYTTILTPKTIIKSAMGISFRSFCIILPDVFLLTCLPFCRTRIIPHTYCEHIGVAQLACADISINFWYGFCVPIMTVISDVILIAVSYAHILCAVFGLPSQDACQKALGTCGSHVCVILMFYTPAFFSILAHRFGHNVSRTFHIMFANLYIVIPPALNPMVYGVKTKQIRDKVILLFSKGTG
Outline: as §1

Measured: odorant receptor agonist call

C=CCOC(=O)Cc1ccccc1
inactive: all assays above

Cc1c([N+](=O)[O-])c(C)c([N+](=O)[O-])c(C(C)(C)C)c1[N+](=O)[O-]
inactive: [7] | [10]
